# Reference: article PMC7678623 (Angewandte Chemie (International ed. in English), 2019)
# Tests used:
# Type in all cases: cell-based
# CDK4/6 = assay: Immunoblot for CDK4/6 degradation in Jurkat cells; settings: WT Jurkat cells, 4h, Figure 3
# Procedure, shortened: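 Jurkat cells, which express both CDK4 and CDK6, were treated for 4h with test compound at 1 µM. The test compounds were degraders built on each of three CDK4/6 inhibitor scaffolds. CDK4 and CDK6 protein levels were then assessed by immunoblot.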
# IKZF1/3 = assay: Immunoblot for IKZF1/3 degradation in Jurkat cells; settings: 4h, Figure 3
# Molt4 cells = assay: Multiplexed MS-based quantitative proteomics; settings: 250 nM, 5h
# [1] = test system: CDK4/6, IKZF1/3, phosphorylated Rb; assay: Immunoblots in Granta-519 cells; settings: 1 µM, 1d
# [2] = test system: wildtype and Crbn−/− Jurkat cells; assay: Cell cycle profile by propidium iodide staining of DNA content; settings: 100 nM, 24h
# Procedure, shortened: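 Wildtype and Crbn−/− Jurkat cells were exposed to 100 nM test compound for 24h, alongside a parent CDK4/6 inhibitor and an imide CRBN ligand as comparators. Cells were stained with propidium iodide for DNA content, and cell cycle distribution was read from fluorescence histograms and then quantitated.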
SMILES,CDK4 and CDK6 degradation selectivity (immunoblot) (CDK4/6),IKZF1/3 degradation (immunoblot) (IKZF1/3),proteome-wide degradation selectivity (Molt4 cells),CDK4/6 and IKZF1/3 protein loss (immunoblot) [1],CDK4 abundance change (Molt4 cells),cell cycle effect (G1 arrest) ([2]; Crbn−/− Jurkat cells),cell cycle effect (G1 arrest) ([2]; wildtype Jurkat cells),levels of phosphorylated Rb (immunoblot) [1]
CN(C)C(=O)c1cc2cnc(Nc3ccc(N4CCN(CCCCNC(=O)CNc5cccc6c5C(=O)N(C5CCC(=O)NC5=O)C6=O)CC4)cn3)nc2n1C1CCCC1 (centres unmarked) [BSJ-01–187],selectively degraded CDK4,induced degradation of IKZF1/3,,,,,,
CC(=O)c1c(C)c2cnc(Nc3ccc(N4CCN(CCOCCOCCOCCNC(=O)COc5cccc6c5C(=O)N(C5CCC(=O)NC5=O)C6=O)CC4)cn3)nc2n(C2CCCC2)c1=O (centres unmarked) [BSJ-03–123],selective CDK6 degrader,none of which induced IKZF1/3 degradation,"loss of CDK6, but not CDK4 or IKZF1/3",,,,,
CC(=O)c1c(C)c2cnc(Nc3ccc(N4CCN(CCCCNC(=O)COc5cccc6c5C(=O)N(C5CCC(=O)NC5=O)C6=O)CC4)cn3)nc2n(C2CCCC2)c1=O (centres unmarked) [BSJ-03–204],dual CDK4/6 degrader,none of which induced IKZF1/3 degradation,selective for CDK4/6 degradation,only resulted in degradation of CDK4/6,,,,
CN(C)C(=O)c1cc2cnc(Nc3ccc(N4CCN(CCCCNC(=O)COc5cccc6c5C(=O)N(C5CCC(=O)NC5=O)C6=O)CC4)cn3)nc2n1C1CCCC1 (centres unmarked) [BSJ-04–132],selective CDK4 degrader,none of which induced IKZF1/3 degradation,"its level was reduced to a greater extent than those of CDK6, IKZF1 and IKZF3",,~ 1.9 fold change,,,
CC(=O)c1c(C)c2cnc(Nc3ccc(N4CCN(CC(=O)NCCOCCOCCOCCNc5cccc6c5C(=O)N(C5CCC(=O)NC5=O)C6=O)CC4)cn3)nc2n(C2CCCC2)c1=O (centres unmarked) [YKL-06–102],induced selective degradation of CDK6,induced degradation of IKZF1/3,,,,,,
Nc1cccc2c1CN(C1CCC(=O)NC1=O)C2=O (centres unmarked) [lenalidomide],,,,,,had no effect,had no effect,
CC(=O)c1c(C)c2cnc(Nc3ccc(N4CCNCC4)cn3)nc2n(C2CCCC2)c1=O [palbociclib],,,,,,induced profound G1 arrest in both cell lines,induced profound G1 arrest in both cell lines,reduced levels of phosphorylated Rb
